# Screening results from PubChem.
# Hits are enriched below; roughly 2.8% of the tested compounds scored in any of these assays.
# CAL PDZ FP-1: blocks peptide binding to the human CAL PDZ domain; 300,000 tested, 0.92% active; inhibition, % at 24.9 µM; AID 602252; Q9HD26; purified CAL PDZ, TMR-peptide fluorescence polarization, 1 h;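 active = mean inhibition of at least 30% with at least half of replicates also reaching 30%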;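 note: 0% = DMSO neutral control and 100% = excess unlabeled competitor peptide PRC23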
# SR-BI DiI-HDL act: activators of SR-BI mediated HDL lipid uptake; 320,000 tested, 0.096% active; CHO ldlA[mSR-BI] cells, DiI-HDL uptake fluorescence, 3 h; 100 = double the neutral-control signal; activation, % at 12.5 µM; AID 504775;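 active = mean replicate activation of at least 60% and every replicate at or above 60%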;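 note: 0% = median plate neutral-control signal and 100% = twice that signal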
#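 Material: SR-BI-overexpressing, LDLR-lacking CHO cells | Dosing: Single compound concentration, delivered by pin transfer | Probe or stimulus: Labelled HDL, 10 µg/mL | Signal: Bottom-read cell fluorescence after medium removal, ex 550/em 595 nm | Schedule: 3 h, 37 °C | Evaluation: HDL uptake via cellular fluorescence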
# SR-BI DiI inh: blocks mouse SR-BI lipid uptake from DiI-HDL. Q61009. ldlA[mSR-BI] CHO cells, DiI-HDL uptake fluorescence, 3 h. inhibition, % at 12.5 µM. 320,000 tested, 0.96% active. AID 488896;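 active = mean replicate inhibition of at least 70% and a set share of replicates each scoring 70 or more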;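 note: 0% = median of neutral control wells and 100% = median of positive control wells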
# Target sequence (Q61009 whole entry, looked up): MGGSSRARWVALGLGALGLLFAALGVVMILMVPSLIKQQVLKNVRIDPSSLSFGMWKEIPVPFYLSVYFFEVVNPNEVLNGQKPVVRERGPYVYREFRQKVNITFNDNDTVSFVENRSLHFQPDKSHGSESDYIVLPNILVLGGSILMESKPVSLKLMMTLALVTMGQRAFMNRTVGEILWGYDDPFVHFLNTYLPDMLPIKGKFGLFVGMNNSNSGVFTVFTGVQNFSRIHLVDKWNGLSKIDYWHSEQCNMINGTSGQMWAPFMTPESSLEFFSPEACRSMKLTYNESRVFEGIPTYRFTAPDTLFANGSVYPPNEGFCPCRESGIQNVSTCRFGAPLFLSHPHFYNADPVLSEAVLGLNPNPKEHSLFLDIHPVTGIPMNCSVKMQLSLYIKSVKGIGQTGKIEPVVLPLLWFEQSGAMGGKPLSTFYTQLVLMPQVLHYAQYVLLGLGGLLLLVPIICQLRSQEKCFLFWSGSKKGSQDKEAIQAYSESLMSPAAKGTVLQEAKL
# dFosB activator: enhances mouse delta FosB homodimer DNA binding; P13346; AID 493131; purified delta FosB, TAMRA-CDK5 oligo fluorescence polarization; percent of positive-control signal above neutral wells; 340,000 tested, 0.99% active; activation, % at 25 µM;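 active = mean activation above about 17%, with every replicate also reaching it, limit read from the data, passing the limit was not always enough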
# CAL PDZ FP-2: inhibitors of human CAL PDZ peptide binding; 330,000 tested, 0.02% active; Q9HD26; purified CAL PDZ, TMR-peptide fluorescence polarization, 1 h; AID 504414; inhibition, % at 20 µM;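 active = highest replicate inhibition of at least 40%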;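 note: plate controls were DMSO neutral control wells for no effect and unlabeled competitor peptide control wells for full effect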
#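 Assay system – tagged CAL PDZ protein CerCALP, purified · Timing – 1 h at RT · Compound – single point, 20 µM · Measured by – fluorescence polarization from S- and P-plane intensities, G-factor corrected · Evaluation – inhibition from polarization loss · Probe or stimulus – TMR reporter peptide T*-PRC34 · Buffer or medium – pH 7.4 phosphate-saline buffer, reducing agent, detergent, IgG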
# The depositor's hits bear a star; ? = inconclusive; . = not tested or not shown.
SMILES,CAL PDZ FP-1,SR-BI DiI-HDL act,SR-BI DiI inh,dFosB activator,CAL PDZ FP-2
Cc1ccc(-n2ncc3c2CCCC3NC(=O)CCc2c(C)noc2C)cc1C (centres undefined),33*,-40,40,-3,-1
Cc1ccc2[nH]c(=O)c(CN(Cc3cccs3)S(=O)(=O)c3ccc4c(c3)OCCO4)cc2c1,34*,-9,9,4,-2
CCC(=O)NC(=S)NNC(=O)COc1ccc(Br)cc1,-2,2,-2,3,-2
COc1ccc(NC(=O)CC(c2ccc(F)cc2)c2ccc(OC(C)C)cc2)cc1 (centres undefined),-3,-19,19,?,-2
COc1cc(NS(=O)(=O)c2cn(C)cn2)cc(OC)c1,-5,.,8,2,-1
COc1ccc(-c2c(C)cc3oc(=O)cc(-c4ccccc4)c3c2C)cc1,-2,-62,62,-6,0
COc1ccc2nc(C)cc(Nc3ccc(N4CCOCC4)cc3)c2c1,-1,-69,69,30*,0
CSCCC(NC(=O)c1ccccc1Br)C(=O)N1CCN(C/C=C/c2ccccc2)CC1 (centres undefined),-1,-53,53,-6,-1
CC(CCc1ccccc1)NCC#N (centres undefined),.,.,.,-4,-1
COc1cc(OC)c2cc(C(=O)N/N=C/c3ccccc3O)[nH]c2c1,2,-123,123*,8,1
COc1cc(/C=N/Nc2nc(Nc3ccccc3)nc(N3CCCCC3)n2)ccc1OCC(=O)O,1,17,-17,-1,-3
CC(=O)c1cccc(OCC(=O)N2CCCc3ccccc32)c1,.,.,.,-7,-1
CCOC(=O)C(NCc1ccco1)(NC(=O)c1ccccc1)C(F)(F)F (centres undefined),43*,17,-17,3,-1
CCOC(=O)c1cccc(NC(=O)c2ccc(NC(=O)c3ccco3)cc2)c1,.,.,54,16*,-2
CCOc1ccccc1CNC(=O)C1CCN(c2nn3c(=O)cc(C)nc3s2)CC1,.,-65,65,-11,0
CC(Oc1ccccc1)C(=O)Nc1cccc(NC(=O)c2ccco2)c1 (centres undefined),118*,-8,8,-6,.
Cc1ccc(C(C)C)c(OCC(=O)N/N=C/c2cccn2C)c1,-5,-19,19,-4,0
COc1ccc(C)cc1S(=O)(=O)N1CCCC(C(=O)NC2CC2)C1 (centres undefined),36*,3,-3,0,0
COc1ccc(-c2nn(-c3ccccc3)cc2CNC(=O)c2cccc([N+](=O)[O-])c2)cc1,-2,-55,55,0,-2
COCCNC(=O)c1onc(CSc2ccc(F)cc2)c1C(=O)NCCOC,31*,2,-2,5,-1
CCN(CC)c1ccc(N2C(=O)CSC2=S)cc1,45*,-19,19,8,-4
Cc1ccc(-c2nc(N)n(C(=O)c3cccs3)n2)cc1,83*,28,-28,2,10
CC1(C)C2CC=C(/C=N/NC(=O)c3ccc(O)cc3)C1C2 (centres undefined),78*,3,-3,-16,-2
Cc1cc(C)nc(NCC(O)CNc2ccccc2C)n1 (centres undefined),62*,6,-6,0,-1
CCCn1c(-c2ccc(OC)cc2)nc2ccccc21,-5,-15,15,-8,-3
SMILES,CAL PDZ FP-1,SR-BI DiI-HDL act,SR-BI DiI inh,dFosB activator,CAL PDZ FP-2
O=C(c1nc2ccccn2c1CNCCCn1ncc2ccccc21)N1CCOCC1,9,26,-26,-8,0
O=C(CSc1nc2scc(-c3ccccc3)c2c(=O)[nH]1)N1CCOCC1,0,6,-6,-7,-1
CCOc1ccccc1/C=N/NC(=O)c1ccc(Cn2cc([N+](=O)[O-])cn2)o1,-5,-87,87*,0,-2
O=C(N/N=C/c1ccncc1)c1cccc(S(=O)(=O)N2CCCC2)c1,0,-14,14,-12,-2
CCCCn1c(N)c(N(CCOC)C(=O)CCN2C(=O)C3CC=CCC3C2=O)c(=O)[nH]c1=O (centres undefined),8,27,-27,-4,0
COc1cccc(-c2nn(C)c3sc(C(=O)Nc4ccc5c(c4)OCCO5)cc23)c1,-4,-86,86*,3,-3
O=C(NCc1ccc2c(c1)OCO2)c1cc2n(n1)C(C(F)(F)F)CC(c1ccc3c(c1)OCO3)N2 (centres undefined),1,9,-9,21*,.
CC(C)c1ccccc1OCC(=O)Nc1ccc2[nH]ncc2c1,.,-55,55,-5,-2
Nc1c(N(Cc2ccco2)C(=O)COc2ccc(Cl)cc2)c(=O)[nH]c(=O)n1Cc1ccccc1,1,15,-15,13,-1
CCCc1ncc(CN2CCCCC2C(=O)Nc2ccc(Oc3ccccc3)nc2)cn1 (centres undefined),.,19,-19,-6,0
NC(=S)NNc1cc(Cl)cc(Cl)c1,97*,8,-8,3,.
COc1ccc(NC(=O)C(=O)NCCN2CCN(C(=O)c3ccc(C(C)(C)C)cc3)CC2)cc1,.,-77,77*,-9,-1
CC(C(=O)O)c1cccc(C(=O)c2ccccc2)c1 (centres undefined),32*,0,0,0,0
c1nc(C2CCCCC2)cc2cc3c(cc12)OCO3,-5,.,.,-12,0
COc1ccccc1-n1c(=S)[nH]c2c(sc(=S)n2-c2ccccc2C)c1=O,75*,41,-41,-8,1
Cc1cc(NC(=O)C(C)Oc2ccc(Cl)cc2Cl)no1 (centres undefined),.,.,.,-6,-1
COc1ccc(/C=N/Nc2cc(N3CCCC3)nc(N3CCCC3)n2)cc1,-2,-49,49,23*,-1
CNC(=O)c1c(NC(=O)c2ccc(N3C(=O)CCC3=O)cc2)sc2c1CCCC2,.,-87,87*,-7,-4
Oc1[nH]c2ccccc2c1N=Nc1nc(Nc2ccccc2)nc(N2CCOCC2)n1,-3,.,.,47*,-2
COc1ccc(S(=O)(=O)N2CCN(C(=O)COc3ccccc3)CC2)cc1,-3,22,-22,-14,-3
O=C(Nc1ccc(F)c(Cl)c1)Nc1csc2ccccc12,.,-87,87*,7,0
COc1cc(-c2ccc3oc(-c4ccsc4)c(C#CC4(O)CCCCC4)c3c2)cc(OC)c1OC,-4,-76,76*,-2,-1
C/C(=N\NC(=O)c1ccccc1)c1c(C)[nH]n(-c2ccccc2)c1=O,.,-126,126*,6,-4
O=C(COC(=O)CCc1ccccc1)Nc1ccc(F)cc1Cl,-3,19,-19,1,-3
COc1cccc(C(=O)NC(=S)Nc2ccc3[nH]c(=O)[nH]c3c2)c1,-2,.,.,3,-1
CCC1CCCCN1CCCNC(=O)c1c(O)nc2ccccn2c1=O (centres undefined),78*,6,-6,5,-1
Cc1ccc(C)c2c1[nH]c1ccccc12,-6,-29,29,-2,0
CN(C)CCCNC(=O)c1ccc(-c2cc(O)c3ncccc3c2)cc1,-7,7,-7,46*,-2
CCOc1ccc(S(=O)(=O)n2nc(C)c(S(=O)(=O)N3CCOCC3)c2C)cc1,-3,6,-6,2,-3
